From ChEMBL document CHEMBL3352683, “Rational design of urea-based glutamate carboxypeptidase II (GCPII) inhibitors as versatile tools for specific drug targeting and delivery” (Bioorg Med Chem, 2014) come the findings set out here.

In general, pKi refers to the negative decadic logarithm of the Ki, by convention in mol/L.

pKi: −log10 of the molar value.

Glutamate carboxypeptidase 2, sequence (Q04609 whole entry, the tested form may be a part): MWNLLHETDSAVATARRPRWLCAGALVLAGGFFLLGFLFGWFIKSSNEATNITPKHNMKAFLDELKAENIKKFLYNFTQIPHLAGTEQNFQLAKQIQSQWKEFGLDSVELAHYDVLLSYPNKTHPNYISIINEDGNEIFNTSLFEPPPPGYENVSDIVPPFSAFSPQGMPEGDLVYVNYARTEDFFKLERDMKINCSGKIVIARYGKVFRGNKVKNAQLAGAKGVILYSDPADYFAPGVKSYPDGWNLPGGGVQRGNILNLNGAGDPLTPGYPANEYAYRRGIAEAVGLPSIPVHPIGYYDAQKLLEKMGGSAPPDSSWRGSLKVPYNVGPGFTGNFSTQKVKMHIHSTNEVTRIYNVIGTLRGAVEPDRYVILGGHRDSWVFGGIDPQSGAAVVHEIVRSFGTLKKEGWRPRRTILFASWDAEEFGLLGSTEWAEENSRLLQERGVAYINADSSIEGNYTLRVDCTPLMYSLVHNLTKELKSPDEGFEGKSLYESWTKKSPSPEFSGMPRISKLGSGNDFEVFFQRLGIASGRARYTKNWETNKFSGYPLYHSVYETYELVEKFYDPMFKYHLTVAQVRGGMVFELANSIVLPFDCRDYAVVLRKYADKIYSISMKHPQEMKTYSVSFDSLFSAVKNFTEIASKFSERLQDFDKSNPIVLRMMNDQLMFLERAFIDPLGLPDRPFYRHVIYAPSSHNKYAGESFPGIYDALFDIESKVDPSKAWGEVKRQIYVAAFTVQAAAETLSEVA

The experiment concerns the target Glutamate carboxypeptidase 2 (Homo sapiens, UniProt Q04609). In words: Inhibition of human recombinant N-terminal Avi-tagged glutamate carboxypeptidase 2 extracellular domain (44 to 750 amino acids) using pteroyl-di-L-glutamate substrate by HPLC method. The gist of the method:
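Avi-GCPII (0.2 ng) in 25 mM Bis-Tris propane, 150 mM NaCl, 0.001% octaethylene glycol monododecyl ether, pH 7.4, preincubated with inhibitor (ten concentrations) 5 min at 37 °C. Reaction started with pteroyl-di-L-glutamate (20 µl of 4 µM stock), run 20 min at 37 °C, stopped with 2-PMPA. Substrate and product separated by isocratic HPLC, detected at 281 nm; IC50 from full curves, Ki mean ± SD, duplicate or triplicate.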
On to `CC(=O)NCCCC[C@H](NC(=O)N[C@@H](CCC(=O)O)C(=O)O)C(=O)O`, for which the negative logarithm of the Ki (pKi) is 9.76.
To `O=C(O)CC[C@H](NC(=O)N[C@@H](CCCCNC(=O)CCOCCOCCOCCOCCOCCOCCOCCOCCNC(=O)CCCC[C@@H]1SC[C@@H]2NC(=O)N[C@@H]21)C(=O)O)C(=O)O` belongs 8.19; to `CC(=O)NCCOc1cc(I)ccc1C(=O)NCCCC[C@H](NC(=O)N[C@@H](CCC(=O)O)C(=O)O)C(=O)O`, 9.22.
Turning to `O=C(O)CC[C@H](NC(=O)N[C@@H](CCCCNC(=O)Cc1ccccc1OCCNC(=O)CCOCCOCCOCCOCCOCCOCCOCCOCCOCCOCCOCCOCCNC(=O)CCCC[C@H]1SC[C@H]2NC(=O)N[C@H]21)C(=O)O)C(=O)O`, the pKi was 7.55.
`CC(=O)NCCOc1ccccc1CC(=O)NCCCC[C@H](NC(=O)N[C@@H](CCC(=O)O)C(=O)O)C(=O)O`: the pKi is 8.80.
`CC(=O)NCCOc1cc(Br)ccc1C(=O)NCCCC[C@H](NC(=O)N[C@@H](CCC(=O)O)C(=O)O)C(=O)O`: the pKi was 9.57.
To `O=C(O)CC[C@H](NC(=O)N[C@@H](CCCCN(Cc1ccccc1)C(=O)CCOCCOCCOCCOCCOCCOCCOCCOCCOCCOCCOCCOCCNC(=O)CCCC[C@@H]1SC[C@@H]2NC(=O)N[C@@H]21)C(=O)O)C(=O)O` belongs 8.47; to `CC(=O)NCCOc1ccccc1NC(=O)NCCCC[C@H](NC(=O)N[C@@H](CCC(=O)O)C(=O)O)C(=O)O`, 9.42.
In the case of `CC(=O)N(CCCC[C@H](NC(=O)N[C@@H](CCC(=O)O)C(=O)O)C(=O)O)Cc1ccc(Br)cc1` it was 10.35; in that of `CC(=O)NCCOc1cc(Cl)ccc1C(=O)NCCCC[C@H](NC(=O)N[C@@H](CCC(=O)O)C(=O)O)C(=O)O`, 9.14; in that of `O=C(O)CC[C@H](NC(=O)N[C@@H](CCCCNC(=O)Nc1ccc(Br)cc1OCCNC(=O)CCOCCOCCOCCOCCOCCOCCOCCOCCOCCOCCOCCOCCNC(=O)CCCC[C@@H]1SC[C@@H]2NC(=O)N[C@@H]21)C(=O)O)C(=O)O`, 8.41.
In the case of `O=C(O)CC[C@H](NC(=O)N[C@@H](CCCCNC(=O)Nc1ccccc1OCCNC(=O)CCOCCOCCOCCOCCOCCOCCOCCOCCOCCOCCOCCOCCNC(=O)CCCC[C@@H]1SC[C@@H]2NC(=O)N[C@@H]21)C(=O)O)C(=O)O` it was 8.12; in that of `CC(=O)NCCOc1cc(Br)ccc1NC(=O)NCCCC[C@H](NC(=O)N[C@@H](CCC(=O)O)C(=O)O)C(=O)O`, 9.66; in that of `O=C(O)CC[C@H](NC(=O)N[C@@H](CCCCNC(=O)c1ccccc1OCCNC(=O)CCOCCOCCOCCOCCOCCOCCOCCOCCOCCOCCOCCOCCNC(=O)CCCC[C@@H]1SC[C@@H]2NC(=O)N[C@@H]21)C(=O)O)C(=O)O`, 7.96.
In the case of `CC(=O)NCCOc1cc(F)ccc1C(=O)NCCCC[C@H](NC(=O)N[C@@H](CCC(=O)O)C(=O)O)C(=O)O`, the pKi is 8.99.
As to `NCCCC[C@H](NC(=O)N[C@@H](CCC(=O)O)C(=O)O)C(=O)O`, the negative-log Ki (pKi) is 7.35.
For `CC(=O)N(CCCC[C@H](NC(=O)N[C@@H](CCC(=O)O)C(=O)O)C(=O)O)Cc1ccccc1`, the negative-log Ki (pKi) is 9.51.
With `CC(=O)NCCOc1ccccc1C(=O)NCCCC[C@H](NC(=O)N[C@@H](CCC(=O)O)C(=O)O)C(=O)O`, the pKi is 9.22.
For the compound `O=C(O)CC[C@H](NC(=O)N[C@@H](CCCCNC(=O)CCOCCOCCOCCOCCOCCOCCOCCOCCOCCOCCOCCOCCNC(=O)CCCC[C@@H]1SC[C@@H]2NC(=O)N[C@@H]21)C(=O)O)C(=O)O`, the pKi is 7.98.
